Screening results as filed in PubChem.
A selection: hits, their analogues and other compounds. The true share with any hit is near 0.62%.
AP complement: alternative pathway complement inhibition, orthogonal assay; inhibition, % at 5 µM; Human serum alternative complement pathway, LPS-coated ELISA, C3 deposition; tested in compound mixtures; AID 1235; 62,000 compounds, 0.08% hits;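 active means inhibition above 30% in each of the two pooled mixtures holding the compound, so the lower value exceeds 30%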;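 further: 0% = serum in Mg-EGTA without compound and 100% = EDTA serum blank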
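Medium: diluted human serum in Mg2+-EGTA GVB++. Assay system: human serum complement alternative pathway, C3 deposition onto LPS. Also added: Plate-bound LPS. Technique: Anti-C3 ELISA, OD 450 nm. Measure: percent inhibition. Incubation: 1 h at 37 °C. Dosing: 5 µM each compound, pools of ten, 50 µM per pool.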
Abs 340nm: compounds absorbing at 340 nm. fold change at 10 µM. 65,000 tested, under 10 active. compound absorbance at 340 nm, fold over control;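 active means at 10 µM dose, initial 340 nm absorbance at least 2 fold that of control wells; inactive means change under 2 fold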;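 further: initial absorbance extrapolated from kinetic A340 decline of NADH oxidation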
HePTP inhibitor: inhibitors of human HePTP phosphatase; P35236; recombinant HePTP phosphatase activity, OD absorbance; inhibition, % at 20 µM; 110,000 compounds, 0.64% hits; in the data active means inhibition above about 50%;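 further: plate controls were vehicle for no effect and reference inhibitor for full effect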
Target sequence (P35236 whole entry, looked up): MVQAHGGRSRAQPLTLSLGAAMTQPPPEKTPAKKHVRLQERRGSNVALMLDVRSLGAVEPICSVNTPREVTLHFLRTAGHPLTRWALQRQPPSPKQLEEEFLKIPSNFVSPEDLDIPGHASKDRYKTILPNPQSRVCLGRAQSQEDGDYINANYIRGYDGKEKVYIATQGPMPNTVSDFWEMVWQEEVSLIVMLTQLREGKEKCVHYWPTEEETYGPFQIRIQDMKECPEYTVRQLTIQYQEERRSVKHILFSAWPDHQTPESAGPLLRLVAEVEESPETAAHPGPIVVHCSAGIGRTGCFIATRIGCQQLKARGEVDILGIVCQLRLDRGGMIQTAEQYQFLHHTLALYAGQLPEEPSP
* hit, by the source's call.

What do the screens show for `Cc1cc(N/C=C/C(=O)c2cccc3ccccc23)no1`?
Abs 340nm: 0.94; HePTP inhibitor: -4

Results for O=C(N/N=C\c1cc(Cl)cc([N+](=O)[O-])c1O)c1ccc(Br)cc1 ?
HePTP inhibitor: 65*

What do the screens show for `CC(C)Oc1ccc(-c2cc(C(=O)O)c3ccccc3n2)cc1`?
HePTP inhibitor: 104*

What do the screens show for `O=C(CC(C(=O)O)N1CCOCC1)c1ccccc1` (stereo unspecified)?
HePTP inhibitor: 103*

How did CC(C)C1=NN2C(=N)/C(=C/c3ccc(Sc4ccc(Cl)cc4)o3)C(=O)N=C2S1 do in these assays?
HePTP inhibitor: 6

Results for COc1ccc(C(=O)N2c3cc(C)ccc3C(Nc3ccc(C)cc3)CC2C)cc1 (stereo unspecified) ?
HePTP inhibitor: -6

How did O=C(CSc1nc2ccccc2n1Cc1ccccc1)N/N=C/c1cccc(O)c1 do in these assays?
HePTP inhibitor: 4

What do the screens show for `N#C/C(=C\c1ccc(-c2ccccc2[N+](=O)[O-])o1)C(=O)Nc1cccc(Br)c1`?
HePTP inhibitor: 8

How did Cc1cc(/C=C2\SC(=O)N(C)C2=O)c(C)n1-c1cccc([N+](=O)[O-])c1 do in these assays?
HePTP inhibitor: 14

How did CN(C)C1=C(C#N)C(C2CCCCC2=O)c2c(c3ccccc3n2C)N1c1ccc([N+](=O)[O-])cc1 (stereo unspecified) do in these assays?
HePTP inhibitor: 104*

How did CC1CCc2c(sc(NC(=O)c3ccccc3)c2C(N)=O)C1 (stereo unspecified) do in these assays?
HePTP inhibitor: 5

What do the screens show for `Cc1c(Cl)ccc2c1NC(C(=O)O)C1CC=CC21` (stereo unspecified)?
HePTP inhibitor: 103*

How did Cc1ccc(C)n1-c1ccc(Cl)c(C(=O)O)c1 do in these assays?
HePTP inhibitor: 104*

Results for CCOC(=O)c1ccc(-c2ccc(/C=C3/SC(N)=NC3=O)o2)cc1 ?
HePTP inhibitor: -16

How did CN1C(=O)/C(=C/C=C/c2ccco2)SC1=S do in these assays?
HePTP inhibitor: 52*

What do the screens show for `CC(=O)NC1=NC(=O)/C(=C/c2cc(C)n(-c3cccc(C(=O)O)c3)c2C)S1`?
HePTP inhibitor: 101*

How did Cc1cccc(C=Nc2ccc(O)cc2)c1 do in these assays?
HePTP inhibitor: 12

How did CCOc1cccc(=[O+]CC)c2c(C)oc(C)c12 do in these assays?
HePTP inhibitor: 102*

Results for COc1ccc(C2c3c(nn(-c4ccccc4)c3C)CC(C)(O)C2C(C)=O)cc1OC (stereo unspecified) ?
HePTP inhibitor: 7

What do the screens show for `FC(F)(F)c1ccc(/C=N/N2CCN(Cc3ccc(Cl)cc3)CC2)cc1`?
HePTP inhibitor: 8

Results for Cc1cccn2c(=O)c(/C=C3\SC(=S)N(Cc4ccco4)C3=O)c(NCCCn3ccnc3)nc12 ?
HePTP inhibitor: 62*

Results for N#C/C(=C\c1cn(CC(=O)Nc2ccccc2)c2ccccc12)C(=O)Nc1ccccc1Cl ?
HePTP inhibitor: 1

How did Cc1cc(=O)[nH]c(Nc2nc(C)c3cccc(C)c3n2)n1 do in these assays?
HePTP inhibitor: 11

How did Cc1cccc(N2C(=O)NC(=O)/C(=C/c3ccc(-c4ccccc4[N+](=O)[O-])o3)C2=O)c1 do in these assays?
HePTP inhibitor: 0

Results for COC(=O)c1ccc(NC(=O)CCCOc2ccccc2)cc1 ?
HePTP inhibitor: 9

Results for O=C1N=C(N2CCOCC2)S/C1=C\c1ccc(O)cc1 ?
HePTP inhibitor: -1

Results for Cc1nnc(NC(=O)c2cc(-c3ccc(Cl)cc3)nc3ccccc23)s1 ?
HePTP inhibitor: -11

How did CCOC(=O)c1ccc(-c2ccc(/C=C3/C(=O)NC(=O)N(c4ccccc4)C3=O)o2)cc1 do in these assays?
HePTP inhibitor: -4

Results for O=C(c1nn2c(C(F)(F)F)cc(-c3ccccc3)nc2c1Br)N1CCCCC1 ?
HePTP inhibitor: -26

What do the screens show for `O=C(NC(=S)Nc1ccc(Cl)c(-c2nc3ccccc3[nH]2)c1)c1ccccc1Cl`?
HePTP inhibitor: -3

How did Cc1sc(NC(=O)C2C3C=CC(C3)C2C(=O)O)nc1-c1ccccc1 (stereo unspecified) do in these assays?
HePTP inhibitor: -4

Results for O=C1NN(c2ccc(F)c(Cl)c2)C(=O)/C1=C\c1ccco1 ?
HePTP inhibitor: 99*

Results for CCc1nc2ccccc2n1CC(O)COC1CCCCC1 (stereo unspecified) ?
HePTP inhibitor: 11

What do the screens show for `O=C(NC(=S)NC1CCSC1=O)c1ccc(Cl)cc1Cl` (stereo unspecified)?
HePTP inhibitor: 6

Results for CC(C)(C)C1(C)OC(O)(C(Cl)(Cl)Cl)CC1=O (stereo unspecified) ?
HePTP inhibitor: 103*

How did NC(=O)NC(c1ccccc1)c1cccc(Br)c1 (stereo unspecified) do in these assays?
HePTP inhibitor: -20

Results for Cc1nnc(SCC(=O)Nc2ccc3c(c2)C(=O)c2ccccc2C3=O)s1 ?
HePTP inhibitor: -5

Results for CCC1(C)CC(CC#N)(c2ccccc2OC)CCO1 (stereo unspecified) ?
HePTP inhibitor: 104*

What do the screens show for `C=CCc1cccc2cc(C(=O)Nc3cccc(C(C)=O)c3)c(=O)oc12`?
HePTP inhibitor: -1

What do the screens show for `O=C1C(=O)N(c2nccs2)C(c2cccs2)/C1=C(\O)c1ccc(Cl)cc1` (stereo unspecified)?
HePTP inhibitor: -2

How did CCCCOc1ccc(/C=C2/C(=O)NN(c3ccc(C(=O)OCC)cc3)C2=O)cc1OC do in these assays?
HePTP inhibitor: -8

Results for COC(=O)c1sc(NC(=O)CCc2ccccc2)c(C(=O)OC)c1C ?
HePTP inhibitor: 104*

What do the screens show for `CCOC(=O)c1ccc(N2NC(=O)/C(=C/c3ccc(-c4ccc(Cl)c(C(=O)O)c4)o3)C2=O)cc1`?
HePTP inhibitor: 51*

What do the screens show for `CC1=C(C#N)C(=O)NC(=O)/C1=C\c1ccc(-c2ccc(Cl)c(Cl)c2)o1`?
HePTP inhibitor: 67*

Results for COC(=O)c1cc2c(=O)n3ccccc3nc2n(C)c1=N ?
AP complement: 32*; Abs 340nm: 1; HePTP inhibitor: 11

How did Cc1ccc(C)n1-c1ccc(Cl)cc1C(=O)O do in these assays?
HePTP inhibitor: 102*

What do the screens show for `O=C(O)CC(C(=O)OCCOc1ccccc1)N1CCOCC1` (stereo unspecified)?
Abs 340nm: 1; HePTP inhibitor: -8

How did CC1=NN(c2ccc(S(N)(=O)=O)cc2)C(=O)/C1=C\c1ccc(C)cc1 do in these assays?
HePTP inhibitor: 17

What do the screens show for `O=C(N/N=C/c1cc(Br)ccc1OC(=O)c1ccco1)c1cccnc1`?
HePTP inhibitor: -9

Results for CC(C)(C)OC(=O)N[C@@H](Cc1ccccc1)c1nnc(SCC(=O)O)o1 ?
AP complement: -5; Abs 340nm: 1; HePTP inhibitor: 8

How did Clc1ccc(Sc2oc(/C=N/n3cnnc3)cc2Br)cc1 do in these assays?
AP complement: 15; Abs 340nm: 1.1; HePTP inhibitor: 5

What do the screens show for `C=C(C)COc1cc2oc(=O)cc(C)c2cc1Cl`?
HePTP inhibitor: -6

How did O=C(/C=C/c1ccco1)NCc1ccc(Cl)cc1 do in these assays?
HePTP inhibitor: 10

What do the screens show for `COc1ccc(NC(=O)/C(=C/c2cccs2)NC(=O)c2cccs2)cc1`?
HePTP inhibitor: 3

What do the screens show for `Cc1ccc(C(=O)N/C(=C/c2cccnc2)C(=O)Nc2ccc(F)cc2)cc1`?
HePTP inhibitor: -3

How did CCc1ccc(NC(=O)c2cc3cc(Br)ccc3oc2=O)cc1 do in these assays?
HePTP inhibitor: -14

How did O=C(CSc1nc2ccccc2n1Cc1ccccc1)N/N=C/c1ccc([N+](=O)[O-])cc1 do in these assays?
HePTP inhibitor: 86*

What do the screens show for `CCc1nnc(NC(=O)C2CCN(C(=O)NC3CCCCC3)CC2)s1`?
AP complement: 34*; Abs 340nm: 1; HePTP inhibitor: 2

How did CCOC(=O)c1c(NC(=O)c2ccc(C)c(C)c2)sc(C(C)=O)c1C do in these assays?
HePTP inhibitor: -4
